Data as given in PubChem BioAssay AID588788 (The Scripps Research Institute Molecular Screening Center, 2011).
Active and inactive are the calls of the source.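 The calls were made as follows: active = compound seen by mass spectrometry to covalently label the enzyme's active site serine; inactive = no covalent labeling seen.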

Target: Platelet-activating factor acetylhydrolase (Homo sapiens) (UniProt Q13093)
Experiment: pPAFAH inhibitor binding mode by mass spectrometry – biochemical, LC-MS/MS, mechanism study, late-stage follow-up (AID 588788)
Details: purified recombinant pPAFAH, LC-MS/MS active-site labeling
Method in brief: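 System – recombinant human pPAFAH hydrophobic-patch triple mutant · Input – pPAFAH at 40 µM before compound addition · Schedule – compound exposure 60 min, 37 °C · Dosing – one dose, 100 µM final · Medium – DPBS buffer · Evaluation – catalytic serine covalent adduct presence · Controls – DMSO-only enzyme sample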

Sequence of Platelet-activating factor acetylhydrolase (Homo sapiens) (Q13093 42-441 I120A/L123A/L124A limits assumed): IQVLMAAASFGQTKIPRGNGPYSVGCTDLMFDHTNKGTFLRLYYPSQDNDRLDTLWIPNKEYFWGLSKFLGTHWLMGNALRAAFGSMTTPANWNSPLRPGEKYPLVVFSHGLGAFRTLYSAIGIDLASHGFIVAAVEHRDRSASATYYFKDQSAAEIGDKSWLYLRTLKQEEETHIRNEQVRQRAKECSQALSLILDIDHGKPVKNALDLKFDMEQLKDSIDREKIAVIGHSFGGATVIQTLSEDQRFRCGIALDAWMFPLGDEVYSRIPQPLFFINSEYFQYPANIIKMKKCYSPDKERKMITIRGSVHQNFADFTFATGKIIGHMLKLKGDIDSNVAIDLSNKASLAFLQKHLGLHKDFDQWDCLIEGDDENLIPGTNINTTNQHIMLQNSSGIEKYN

SMILES: Cc1cc(N2CCN(C(=O)Oc3ccc(-c4ccccc4)cn3)CC2)c2ccccc2n1
- outcome: active; covalent
